Source: ChEMBL document CHEMBL1156264, “Synthesis and structure-activity relationships of dimeric peptide antagonists of the human immunoglobulin G-human neonatal Fc receptor (IgG-FcRn) interaction” (J Med Chem, 2010)
Numbered stars: 1 amine (or outer) side, 2 acyl side, 3 side chain; on linkers, the order of the positions; unused ones are H or OH. Bridge positions count the residues as written; N and C are the ends. Square brackets hold non-standard residues; d marks the D form. Peptide text beside a SMILES is read from it. X1 = O=C(C(=O)[*:2])[C@H](Cc1ccc(O)cc1)N[*:1]; NHCH2CH2N(Me)CH2CO = CN(CCN[*:1])CC(=O)[*:2]; NMeL = CN[C@@H](CC(C)C)C(=O)O; Pen = CC(C)(S)[C@H](N)C(=O)O; Sar = CNCC(=O)O

Legend:
[1] = molecular target: T1, IgG receptor FcRn large subunit p51 (Homo sapiens, UniProt P55899); assay: Inhibition of IgG binding to soluble human FcRn after 2 hrs by competition ELISA
T1 sequence (P55899 whole entry): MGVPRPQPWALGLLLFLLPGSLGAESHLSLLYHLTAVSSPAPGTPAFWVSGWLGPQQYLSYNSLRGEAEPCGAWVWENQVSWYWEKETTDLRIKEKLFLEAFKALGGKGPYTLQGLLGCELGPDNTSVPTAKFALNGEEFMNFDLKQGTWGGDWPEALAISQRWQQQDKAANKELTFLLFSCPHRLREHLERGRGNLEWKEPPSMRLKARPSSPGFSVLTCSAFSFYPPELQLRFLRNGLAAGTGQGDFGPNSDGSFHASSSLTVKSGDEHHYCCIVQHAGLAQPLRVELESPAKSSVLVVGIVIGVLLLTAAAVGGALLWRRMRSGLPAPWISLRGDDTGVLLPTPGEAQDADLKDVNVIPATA

[2] = molecular target: T1, IgG receptor FcRn large subunit p51; assay: Binding affinity to soluble human FcRn at pH 6 by surface plasmon resonance assay
Method in brief: (§1)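 shFcRn was amine-coupled to a CM5 dextran chip, and peptide dilutions were run at pH 6 or pH 7.4 on a Biacore 3000 or T100. The equilibrium response was plotted against concentration and fitted to a steady-state affinity model to give Kd.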

[3] = molecular target: T1, IgG receptor FcRn large subunit p51; assay: Binding affinity to soluble human FcRn at pH 7.4 by surface plasmon resonance assay
Method in brief: as §1

[4] = molecular target: T1, IgG receptor FcRn large subunit p51; assay: Ratio of RF-Pen-TGHFG-Sar-NMeLeu-YPC IC50 to compound IC50 for soluble human FcRn

Row | SMILES | IC50 [1] | Kd [2] | Kd [3] | Ratio IC50 [4]
1 | CC(=O)N[C@@H](CCC(N)=O)C(=O)N[C@@H](CCCNC(=N)N)C(=O)N[C@@H](Cc1ccccc1)C(=O)N[C@H]1CSSC[C@@H](C(=O)N[C@@H](CC(N)=O)C(=O)NCC(=O)N2CCC[C@H]2C(N)=O)NC(=O)[C@@H]2CCCN2C(=O)C(=O)[C@H](Cc2ccc(O)cc2)NC(=O)[C@H](CC(C)C)NC(=O)CNC(=O)CNC(=O)[C@H](Cc2ccccc2)NC(=O)[C@H](Cc2cnc[nH]2)NC(=O)CNC(=O)[C@H]([C@@H](C)O)NC1=O | 40000 nM | 5300 nM | 37000 nM | –
2 | CC(=O)N[C@@H](CCCNC(=N)N)C(=O)N[C@@H](Cc1ccccc1)C(=O)N[C@H]1CSSC[C@@H](C(N)=O)NC(=O)[C@@H]2CCCN2C(=O)C(=O)[C@H](Cc2ccc(O)cc2)NC(=O)[C@H](CC(C)C)NC(=O)CNC(=O)CNC(=O)[C@H](Cc2ccccc2)NC(=O)[C@H](Cc2cnc[nH]2)NC(=O)CNC(=O)[C@H]([C@@H](C)O)NC1=O | 37000 nM | 5900 nM | – | –
3 | CC(C)C[C@H]1C(=O)N[C@@H](Cc2ccc(O)cc2)C(=O)C(=O)N2CCC[C@H]2C(=O)N[C@H](C(N)=O)CSSC(C)(C)[C@H](NC(=O)[C@H](Cc2ccccc2)NC(=O)[C@H](CCCNC(=N)N)NC(=O)C[C@H](C)C(=O)N[C@@H](CCCNC(=N)N)C(=O)N[C@@H](Cc2ccccc2)C(=O)N[C@@H]2C(=O)N[C@@H]([C@@H](C)O)C(=O)NCC(=O)N[C@@H](Cc3c[nH]cn3)C(=O)N[C@@H](Cc3ccccc3)C(=O)NCC(=O)N(C)CC(=O)N(C)[C@@H](CC(C)C)C(=O)N[C@@H](Cc3ccc(O)cc3)C(=O)C(=O)N3CCC[C@H]3C(=O)N[C@H](C(N)=O)CSSC2(C)C)C(=O)N[C@@H]([C@@H](C)O)C(=O)NCC(=O)N[C@@H](Cc2c[nH]cn2)C(=O)N[C@@H](Cc2ccccc2)C(=O)NCC(=O)N(C)CC(=O)N1C | 4.6 nM | – | – | 110
4 | CC(=O)N[C@@H](CCCNC(=N)N)C(=O)N[C@@H](Cc1ccccc1)C(=O)N[C@@H]1C(=O)N(C)[C@@H](C)C(=O)NCC(=O)N[C@@H](Cc2cnc[nH]2)C(=O)N[C@@H](Cc2ccccc2)C(=O)N[C@H]2CCCN(CC(=O)N(C)[C@@H](CC(C)C)C(=O)N[C@@H](Cc3ccc(O)cc3)C(=O)C(=O)N3CCC[C@H]3C(=O)N[C@H](C(N)=O)CSSC1(C)C)C2=O | 1100 nM | 150 nM | 950 nM | –
5 | CC(C)C[C@H]1C(=O)N[C@@H](Cc2ccc(O)cc2)C(=O)C(=O)N2CCC[C@H]2C(=O)N[C@H](C(N)=O)CSSC(C)(C)[C@H](NC(=O)[C@H](Cc2ccccc2)NC(=O)[C@H](CCCNC(=N)N)NC(=O)CC[C@H](C)C(=O)N[C@@H](CCCNC(=N)N)C(=O)N[C@@H](Cc2ccccc2)C(=O)N[C@@H]2C(=O)N[C@@H]([C@@H](C)O)C(=O)NCC(=O)N[C@@H](Cc3c[nH]cn3)C(=O)N[C@@H](Cc3ccccc3)C(=O)NCC(=O)N(C)CC(=O)N(C)[C@@H](CC(C)C)C(=O)N[C@@H](Cc3ccc(O)cc3)C(=O)C(=O)N3CCC[C@H]3C(=O)N[C@H](C(N)=O)CSSC2(C)C)C(=O)N[C@@H]([C@@H](C)O)C(=O)NCC(=O)N[C@@H](Cc2c[nH]cn2)C(=O)N[C@@H](Cc2ccccc2)C(=O)NCC(=O)N(C)CC(=O)N1C | 5.6 nM | – | – | 90
6 | CC(C)C[C@H]1C(=O)N[C@@H](Cc2ccc(O)cc2)C(=O)C(=O)N2CCC[C@H]2C(=O)N[C@H](C(N)=O)CSSC(C)(C)[C@H](NC(=O)[C@H](Cc2ccccc2)NC(=O)[C@H](CCCNC(=N)N)NC(=O)CC(C)(C)CC(=O)N[C@@H](CCCNC(=N)N)C(=O)N[C@@H](Cc2ccccc2)C(=O)N[C@@H]2C(=O)N[C@@H]([C@@H](C)O)C(=O)NCC(=O)N[C@@H](Cc3c[nH]cn3)C(=O)N[C@@H](Cc3ccccc3)C(=O)NCC(=O)N(C)CC(=O)N(C)[C@@H](CC(C)C)C(=O)N[C@@H](Cc3ccc(O)cc3)C(=O)C(=O)N3CCC[C@H]3C(=O)N[C@H](C(N)=O)CSSC2(C)C)C(=O)N[C@@H]([C@@H](C)O)C(=O)NCC(=O)N[C@@H](Cc2c[nH]cn2)C(=O)N[C@@H](Cc2ccccc2)C(=O)NCC(=O)N(C)CC(=O)N1C | – | – | – | 100
7 | CC(=O)N[C@@H](CCCNC(=N)N)C(=O)N[C@@H](Cc1ccccc1)C(=O)N[C@@H]1C(=O)N[C@@H]([C@@H](C)O)C(=O)NCC(=O)N[C@@H](Cc2c[nH]cn2)C(=O)N[C@@H](Cc2ccccc2)C(=O)NCC(=O)N(C)CC(=O)N(C)[C@@H](CC(C)C)C(=O)N[C@@H](Cc2ccc(O)cc2)C(=O)C(=O)N2CCC[C@H]2C(=O)N[C@H](C(N)=O)CSSC1(C)C | 520 nM | 31 nM | 170 nM | –
8 | CC(C)C[C@H]1C(=O)N[C@@H](Cc2ccc(O)cc2)C(=O)C(=O)N2CCC[C@H]2C(=O)N[C@H](C(N)=O)CSSC(C)(C)[C@H](NC(=O)[C@H](Cc2ccccc2)NC(=O)[C@H](CCCNC(=N)N)NC(=O)CCOCCOCCOCCOCCOCCC(=O)N[C@@H](CCCNC(=N)N)C(=O)N[C@@H](Cc2ccccc2)C(=O)N[C@@H]2C(=O)N[C@@H]([C@@H](C)O)C(=O)NCC(=O)N[C@@H](Cc3c[nH]cn3)C(=O)N[C@@H](Cc3ccccc3)C(=O)NCC(=O)N(C)CC(=O)N(C)[C@@H](CC(C)C)C(=O)N[C@@H](Cc3ccc(O)cc3)C(=O)C(=O)N3CCC[C@H]3C(=O)N[C@H](C(N)=O)CSSC2(C)C)C(=O)N[C@@H]([C@@H](C)O)C(=O)NCC(=O)N[C@@H](Cc2c[nH]cn2)C(=O)N[C@@H](Cc2ccccc2)C(=O)NCC(=O)N(C)CC(=O)N1C | – | – | – | 110
9 | CC(C)C[C@H]1C(=O)N[C@@H](Cc2ccc(O)cc2)C(=O)C(=O)N2CCC[C@H]2C(=O)N[C@H](C(N)=O)CSSC(C)(C)[C@H](NC(=O)[C@H](Cc2ccccc2)NC(=O)[C@H](CCCNC(=N)N)NC(=O)CN(C)CCNC(=O)CNC(=O)[C@@H]2CSSC(C)(C)[C@H](NC(=O)[C@H](Cc3ccccc3)NC(=O)[C@@H](N)CCCNC(=N)N)C(=O)N[C@@H]([C@@H](C)O)C(=O)NCC(=O)N[C@@H](Cc3c[nH]cn3)C(=O)N[C@@H](Cc3ccccc3)C(=O)NCC(=O)N(C)CC(=O)N(C)[C@@H](CC(C)C)C(=O)N[C@@H](Cc3ccc(O)cc3)C(=O)C(=O)N3CCC[C@H]3C(=O)N2)C(=O)N[C@@H]([C@@H](C)O)C(=O)NCC(=O)N[C@@H](Cc2c[nH]cn2)C(=O)N[C@@H](Cc2ccccc2)C(=O)NCC(=O)N(C)CC(=O)N1C (H-RF[Pen]TGHFG[Sar][NMeL][X1]PCG[NHCH2CH2N(Me)CH2CO]RF[Pen]TGHFG[Sar][NMeL][X1]PC-NH2; disulfide 3-13, 18-28) | – | – | – | 130
10 | CC(C)C[C@H]1C(=O)N[C@@H](Cc2ccc(O)cc2)C(=O)C(=O)N2CCC[C@H]2C(=O)N[C@H](C(N)=O)CSSC(C)(C)[C@H](NC(=O)[C@H](Cc2ccccc2)NC(=O)[C@H](CCCNC(=N)N)NC(=O)CCNC(=O)CCNC(=O)CCNC(=O)CN(C)CCNC(=O)CCC(=O)N[C@@H](CCCNC(=N)N)C(=O)N[C@@H](Cc2ccccc2)C(=O)N[C@@H]2C(=O)N[C@@H]([C@@H](C)O)C(=O)NCC(=O)N[C@@H](Cc3c[nH]cn3)C(=O)N[C@@H](Cc3ccccc3)C(=O)NCC(=O)N(C)CC(=O)N(C)[C@@H](CC(C)C)C(=O)N[C@@H](Cc3ccc(O)cc3)C(=O)C(=O)N3CCC[C@H]3C(=O)N[C@H](C(N)=O)CSSC2(C)C)C(=O)N[C@@H]([C@@H](C)O)C(=O)NCC(=O)N[C@@H](Cc2c[nH]cn2)C(=O)N[C@@H](Cc2ccccc2)C(=O)NCC(=O)N(C)CC(=O)N1C | – | – | – | 220
11 | CC(C)C[C@H]1C(=O)N[C@@H](Cc2ccc(O)cc2)C(=O)C(=O)N2CCC[C@H]2C(=O)N[C@H](C(N)=O)CSSC(C)(C)[C@H](NC(=O)[C@H](Cc2ccccc2)NC(=O)[C@H](CCCNC(=N)N)NC(=O)CCC(=O)N(C)CCN(C)C(=O)CCC(=O)N[C@@H](CCCNC(=N)N)C(=O)N[C@@H](Cc2ccccc2)C(=O)N[C@@H]2C(=O)N[C@@H]([C@@H](C)O)C(=O)NCC(=O)N[C@@H](Cc3c[nH]cn3)C(=O)N[C@@H](Cc3ccccc3)C(=O)NCC(=O)N(C)CC(=O)N(C)[C@@H](CC(C)C)C(=O)N[C@@H](Cc3ccc(O)cc3)C(=O)C(=O)N3CCC[C@H]3C(=O)N[C@H](C(N)=O)CSSC2(C)C)C(=O)N[C@@H]([C@@H](C)O)C(=O)NCC(=O)N[C@@H](Cc2c[nH]cn2)C(=O)N[C@@H](Cc2ccccc2)C(=O)NCC(=O)N(C)CC(=O)N1C | 5.2 nM | – | – | 100
12 | CC(C)C[C@H]1C(=O)N[C@@H](Cc2ccc(O)cc2)C(=O)C(=O)N2CCC[C@H]2C(=O)N[C@H](C(N)=O)CSSC(C)(C)[C@H](NC(=O)[C@H](Cc2ccccc2)NC(=O)[C@H](CCCNC(=N)N)NC(=O)CN(C)CC(=O)N[C@@H](CCCNC(=N)N)C(=O)N[C@@H](Cc2ccccc2)C(=O)N[C@@H]2C(=O)N[C@@H]([C@@H](C)O)C(=O)NCC(=O)N[C@@H](Cc3c[nH]cn3)C(=O)N[C@@H](Cc3ccccc3)C(=O)NCC(=O)N(C)CC(=O)N(C)[C@@H](CC(C)C)C(=O)N[C@@H](Cc3ccc(O)cc3)C(=O)C(=O)N3CCC[C@H]3C(=O)N[C@H](C(N)=O)CSSC2(C)C)C(=O)N[C@@H]([C@@H](C)O)C(=O)NCC(=O)N[C@@H](Cc2c[nH]cn2)C(=O)N[C@@H](Cc2ccccc2)C(=O)NCC(=O)N(C)CC(=O)N1C | – | – | – | 110
13 | CC(C)C[C@H]1C(=O)N[C@@H](Cc2ccc(O)cc2)C(=O)C(=O)N2CCC[C@H]2C(=O)N[C@H](C(N)=O)CSSC(C)(C)[C@H](NC(=O)[C@H](Cc2ccccc2)NC(=O)[C@H](CCCNC(=N)N)NCCNC(=O)CCC(=O)N[C@@H](CCCNC(=N)N)C(=O)N[C@@H](Cc2ccccc2)C(=O)N[C@@H]2C(=O)N[C@@H]([C@@H](C)O)C(=O)NCC(=O)N[C@@H](Cc3c[nH]cn3)C(=O)N[C@@H](Cc3ccccc3)C(=O)NCC(=O)N(C)CC(=O)N(C)[C@@H](CC(C)C)C(=O)N[C@@H](Cc3ccc(O)cc3)C(=O)C(=O)N3CCC[C@H]3C(=O)N[C@H](C(N)=O)CSSC2(C)C)C(=O)N[C@@H]([C@@H](C)O)C(=O)NCC(=O)N[C@@H](Cc2c[nH]cn2)C(=O)N[C@@H](Cc2ccccc2)C(=O)NCC(=O)N(C)CC(=O)N1C | 1.6 nM | – | – | 330
